This is one part of a sample in which hits are shown more often than they occur.
HUVEC prolif 384: human endothelial cell proliferation inhibition. viability, % at 10 µM (by protocol). 86,000 compounds, 1.1% hits. HUVEC proliferation, CellTiter-Glo luminescence, 72 h; active compounds read low. AID 648;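 active = viability at or below 30%; inactive = viability above 30%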;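 note: 100% = median luminescence of DMSO-only cell control wells on each plate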
HCT116 bCat-KO: beta-catenin-lacking colon tumor cell growth suppression; HCT116 beta-catenin knockout viability, CellTiter-Glo, 60 h; active compounds read low; viability, % at 10 µM; 140,000 compounds, 1.5% hits;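 active = viability at or under a set limit, the compound median less 4 SD, cut at about 6% in these data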;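 note: 0% = Hyamine 1622 control at 20 µM and 100% = untreated cell control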
H69AR inhibit: growth inhibitors of human H69AR lung tumor cells; H69AR lung tumor viability, ATP luminescence, 72 h; active compounds read low; 85,000 compounds, 6% hits; viability, % at 10 µM;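 active = viability at or below 40%; inactive = viability above 40%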;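 note: multidrug resistant small cell line overexpressing MRP-1 efflux transporter; 100% = mean luminescence of untreated control wells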
PTEN del growth: growth suppressors of cells with PTEN tumor suppressor deletion; HCT116 PTEN-null viability, CellTiter-Glo, 60 h; active compounds read low; viability, % at 10 µM; 140,000 compounds, 1.2% hits;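 active = viability at or below a set limit, 4 SD under the median of all tested compounds, cut at about 3.7% in these data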;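 note: PTEN knockout HCT116 line with beta catenin targeted HCT116 as companion control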
Lung fibro prol: blocks proliferation of human lung fibroblasts | viability, % at 10 µM | 85,000 compounds, 1.1% hits | LL 47 human lung fibroblast viability, ATP luminescence; active compounds read low | AID 719;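 active = viability at or below 50% in the single dose screen; inactive = viability above 50%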;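 note: compound exposure lasted 72 h before the ATP readout; 100% = median luminescence of untreated cell-only wells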
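Material: human LL 47 lung fibroblast cells; quantity: 1,150 cells/well; medium: IMEM plus 15% FBS; doses: 0.1% DMSO in all compound wells; timing: overnight attachment after seeding, then 72 h compound exposure at 37 °C; detection: CellTiter-Glo luminescence; measure: % viability of median cell-only signal; controls: cell-only wells, no compound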
Active calls of the source: *; . = not tested or not shown.

SMILES	HUVEC prolif 384	HCT116 bCat-KO	H69AR inhibit	PTEN del growth	Lung fibro prol
Cc1n[nH]c(C)c1S(=O)(=O)N(CC(=O)NC1CCCC1)c1ccc(C(C)C)cc1	94	79	61	74	85
c1coc(-c2nc(-c3ccco3)c(-c3ccco3)nc2-c2ccco2)c1	69	94	27*	87	84
Cn1ccnc1SCC(=O)Nc1ccc2nc(SCC(=O)NC3CC3)sc2c1	92	86	37*	103	95
CCN(CC)c1nc2ccccc2c(N)c1-c1ccccc1	78	7	39*	14	92
Cc1cc(=O)c2n(Cc3ccccc3Cl)nc[n+]2[nH]1	94	96	82	92	102
Fc1ccccc1-c1csc(=Nc2cccnc2)n1CCCn1ccnc1	.	72	.	70	.
Cc1ccc(O)c(-c2cc(-c3cccc(F)c3)n[nH]2)c1	28*	40	0.6*	47	82
COc1cccc(Nc2nc(N)nc(-c3oc4ccccc4c3C)n2)c1	38	13	17*	13	65
CC(C)C(=O)N(c1cc2sc(=O)oc2c2ccccc12)S(=O)(=O)c1cccs1	103	101	22*	93	97
O=Nc1c(O)n(Cc2ccc(Cl)c(Cl)c2)c2ccccc12	.	98	.	77	.
Cc1cc(NC(=O)c2ccc3c(c2)C(=O)N(C2CCCCC2)C3=O)no1	92	9	27*	9	79
CN(C)CCCNC(=O)c1ccccn1	94	100	91	94	98
O=C1CSC(c2ccccn2)N1Cc1cn2ccccc2n1 (centres undefined)	100	79	94	79	14*
COc1ccc(NC(=O)CSc2c3c(nc4ccccc24)CCCC3)c(OC)c1	.	5.9*	.	11	.
CCOC(=O)CC(=O)CSc1nc2c(c(C)c1C#N)CCC2	78	94	12*	82	103
Cc1ccc(-c2nc3ncccc3o2)cc1NC(=O)Cc1ccc(Cl)cc1	98	75	68	70	87
O=S(=O)([O-])CCC[n+]1c(SCCCS(=O)(=O)O)sc2ccc(Cl)cc21	.	93	.	95	.
Cc1cc(N)n2ncc(-c3ccc(Cl)cc3)c2n1	36	55	42	52	46*
O=C(CSc1ccc2nnc(CCNS(=O)(=O)c3ccccc3)n2n1)Nc1nc2ccccc2s1	.	88	.	94	.
CCOC(=O)c1c(C)c(C(=O)Nc2ccccc2)c(C)n1CC	76	86	64	94	92
COc1ccccc1N1CCN(C(=O)c2ccoc2C)CC1	92	93	95	92	96
Cc1ccc2nc(N(CCCN(C)C)C(=O)c3cc4ccccc4oc3=O)sc2c1	.	84	.	90	.
CCCCCCC(=O)N1CCC(c2nc3c(nnn3Cc3ccccc3Cl)c(=O)[nH]2)CC1	84	58	34*	57	96
CC(C)[C@H](NC(=O)c1ccc(C(C)(C)C)cc1)C(=O)Nc1nnc(C2CC2)s1	.	95	.	86	.
CCCCN(CCCC)S(=O)(=O)c1ccc(NC(=O)c2cccs2)cc1	78	8	26*	7	88
SMILES	HUVEC prolif 384	HCT116 bCat-KO	H69AR inhibit	PTEN del growth	Lung fibro prol
CN(C)CCNC(=O)/C(=C/c1ccc(-c2cccc([N+](=O)[O-])c2)o1)NC(=O)c1ccccc1	.	39	.	29	.
COc1cc(C2=NOC(C(=O)NCc3ccc(F)cc3)C2)cc(OC)c1OC (centres undefined)	.	15	.	12	.
O=C(CNc1cc(S(=O)(=O)N2CCCC2)ccc1OCC(F)(F)F)Nc1cccc(C(F)(F)F)c1	.	48	.	46	.
CC(C)Oc1ccc(OCCNC2CCCC2)cc1	.	94	.	94	.
O=C(CNc1cccc2ccccc12)N/N=C/c1ccc([N+](=O)[O-])o1	.	4.7*	.	5	.
COc1ccc(C(=O)Nc2cccc(-c3cc4ccccc4oc3=O)c2)cc1[N+](=O)[O-]	.	37	.	44	.
COc1ccc(NS(=O)(=O)c2c(C)cc(C)cc2C)cc1	91	74	16*	81	101
CC(=O)/C(=C/N(C)C)Sc1ccc(C)cc1	86	81	98	92	96
Cc1ccc(C(C[N+](=O)[O-])c2c(-c3ccccc3O)[nH][nH]c2=O)cc1 (centres undefined)	.	3.5*	.	3.6*	.
COc1ccccc1-n1nc(C(=O)Nc2ccc3c(c2)OCO3)c2ccccc2c1=O	74	81	42	81	85
O=C(c1cc(N2C(=O)C3C4CCC(C4)C3C2=O)ccc1Cl)N1CCN(c2ccccc2F)CC1 (centres undefined)	.	85	.	86	.
Cc1ccc2nc(NC(=O)CSc3ncnc4c3oc3ccccc34)sc2c1	35	50	26*	62	92
O=C1NCCCC2c3c(cc(Br)c(O)c3Br)OC12N1CCOCC1 (centres undefined)	100	101	100	99	109
OC(CNc1ccccc1)COc1ccc(OCC(O)CNc2ccccc2)cc1 (centres undefined)	.	1.7*	.	1.6*	.
Cn1cnc([N+](=O)[O-])c1S(=O)(=O)c1ccc(Cl)cc1	.	1.6*	.	1.7*	.
CCOc1ccc(-c2[nH]ncc2Oc2ccccc2OC)c(O)c1	84	86	46	86	97
O=C(Cn1cc(C(F)(F)F)ccc1=O)N/N=C/c1ccc(Cl)cc1	.	99	.	106	.
Cc1ccc(C2=Nc3ccccc3N=C(c3ccc([N+](=O)[O-])cc3)C2)c(O)c1	.	61	.	65	.
O=C(NC(Cc1c[nH]c2ccccc12)C(=O)NCc1ccc(F)cc1)OCc1ccccc1 (centres undefined)	.	86	.	96	.
Cc1cc(C)c2cc3c(N)c(C(=O)N4CCc5ccccc5C4)sc3nc2c1	.	93	.	97	.
Cc1ccc(S(=O)(=O)N(C)c2ccc(C(=O)N3CCN(Cc4ccc5c(c4)OCO5)CC3)cc2)cc1	91	14	25*	18	95
CC(C(=O)Nc1ccccc1-c1ccccc1)N1CCCCC1 (centres undefined)	113	76	2.6*	82	96
CCCCCCCn1c(=N)n(CC(=O)c2ccco2)c2ccccc21	43	4.7*	24*	2.0*	65
COc1cccc(C2CC(c3c(-c4ccccc4)c4cc(Cl)ccc4[nH]c3=O)=NN2S(C)(=O)=O)c1OC (centres undefined)	56	55	22*	37	91
O=C(c1ccco1)N1CCN(C(c2coc3ccc(Cl)cc3c2=O)c2nnnn2C2CCCC2)CC1 (centres undefined)	73	.	14*	.	86
Cc1ccc2nc(N3CC(=O)Nc4ccccc43)nc(-c3ccccc3)c2c1	.	1.4*	.	1.2*	.
Cc1nc2cc(N3CCOCC3)c(NC(=O)C3CC3)cc2c(=O)n1Cc1ccccc1	95	.	100	.	103
O=C(Nc1ccc(N2CCOCC2)cc1)c1ccc(Cl)nc1	101	101	89	105	107
O=C(CC1CCCCC1)c1c(O)c2ccccc2oc1=O	3.2*	45	104	45	95
CCCCCn1c(=S)[nH]c2ncccc2c1=O	95	85	95	93	96
